The values that follow come from ChEMBL document CHEMBL1949645, “In vitro and in vivo antifilarial activity evaluation of 3,6-epoxy [1,5]dioxocines: a new class of antifilarial agents” (Bioorg Med Chem Lett, 2012).

Test [1] has as its system Brugia malayi. The experiment in a line: Antifilarial activity against microfilariae Brugia malayi by motility assay. The following applies: for IC50: Brugia malayi. The format is functional, organism-based. The procedure, abridged:
(§1)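 Brugia malayi (sub-periodic strain), female adult worms or microfilariae, scored by motility following the Murthy and Chatterjee method. Compounds and reference DEC dissolved in DMSO, final DMSO below 0.1% in incubation medium; DMSO-only controls. LC100 is the concentration giving 100% loss of motility (parasite death); IC50 is the concentration giving 50% motility inhibition.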

In test [2] the test system is Brugia malayi. The experiment in a line: Growth inhibition of adult Brugia malayi by MTT assay. It is filed as functional. The procedure, abridged:
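Adult female B. malayi worms were exposed in vitro to agents dissolved in DMSO, keeping final DMSO below 0.1%. Controls received DMSO alone. Results are given as mean % inhibition of MTT reduction.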
For orientation: Tetrazolium assays rely on reduction of a dye to a coloured formazan, in cell work by metabolically active cells.

Test [3] has as its system Brugia malayi. Nature of the test: Antifilarial activity against adult Brugia malayi by motility assay. The following applies: for IC50: Brugia malayi. It is filed as functional, organism-based. The procedure, abridged: as §1
Test [4] deals with Brugia malayi. The experiment in a line: Antifilarial activity against 5 to 7 months old Brugia malayi infected in Mastomys coucha assessed as sterilized female worm at 200 mg/kg, sc administered 7 to 8 days post-adult worm transplantation for 5 days measured on day 91 (reference value: 19.62%). The format is functional. The note with it: route subcutaneous. The procedure, abridged: (§2)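 Mastomys coucha harbouring B. malayi were dosed at 200 or 50 mg/kg, with vehicle-treated animals as controls. Male, female and total adult worms recovered were counted and given as mean ± SD. Sterilized female worms were reported as count (%).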

Test [5] concerns Brugia malayi. The experiment in a line: Antifilarial activity against Brugia malayi infected in Meriones unguiculatus assessed as sterilized female worm at 200 mg/kg, sc administered 7 to 8 days post-adult worm transplantation for 5 days measured after 42 days. It is filed as functional. The following applies: route subcutaneous. The procedure, abridged:
(§3)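 Dosing was s.c. once daily × 5 days: 200 mg/kg (n = 4) or 25 mg/kg (n = 6), with vehicle-treated controls (n = 4). Read-outs were peritoneal-cavity microfilaraemia status, worms recovered (mean ± SD, P vs control) and % sterilized female worms.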

Test [6] relates to Brugia malayi. Nature of the test: Antifilarial activity against 5 to 7 months old Brugia malayi infected in Mastomys coucha assessed as reduction in worm burden at 200 mg/kg, sc administered 7 to 8 days post-adult worm transplantation for 5 days measured on day 91 relative to control. It is filed as functional. Set-up: scale not given: the % may be the effect or the level left. The note with it: route subcutaneous. The procedure, abridged:
as §2

The subject of test [7] is Brugia malayi. Nature of the test: Antifilarial activity against 5 to 7 months old Brugia malayi infected in Mastomys coucha assessed as sterilized female worm at 50 mg/kg, sc administered 7 to 8 days post-adult worm transplantation for 5 days measured on day 91 (reference value: 19.62%). The format is functional. The note with it: route subcutaneous. The procedure, abridged: as §2

The subject of test [8] is Brugia malayi. The experiment in a line: Antifilarial activity against 5 to 7 months old Brugia malayi infected in Mastomys coucha assessed as reduction in worm burden at 50 mg/kg, sc administered 7 to 8 days post-adult worm transplantation for 5 days measured on day 91 relative to control. Also on record: scale not given: the % may be the effect or the level left. It is filed as functional. The note with it: route subcutaneous. The procedure, abridged:
as §2

In test [9] the test system is Brugia malayi. The experiment in a line: Antifilarial activity against Brugia malayi infected in Meriones unguiculatus assessed as sterilized female worm at 25 mg/kg, sc administered 7 to 8 days post-adult worm transplantation for 5 days measured after 42 days. It is filed as functional. The following applies: route subcutaneous. The procedure, abridged:
as §3

Values after ≈ are worked out from the molar mass of the structure shown.

For `Cc1ccc(C(=O)/C=C/c2cc3c(c4ccccc24)OCC2COC3O2)cc1` (racemic), the LC100 in test [1] and in test [3] was >10 µg/mL in each case. The “growth inhibition (GI)” value in test [2] is listed as 33%.
With `CCC(C)c1cc(/C=C/C(=O)c2ccc(Cl)cc2)cc2c1OCC1COC2O1` (racemic), the Activity was 17.78% in test [4], 63% in [5] and 38.16% in test [6]. For the same compound, the LC100 in [1] is 10 µg/mL; in test [3], 5 µg/mL. Moreover, the IC50 (commonly the midpoint of a concentration-inhibition curve) stood at 3.5 µg/mL (≈ 8.77 µM) in test [1] and 1.6 µg/mL (≈ 4.01 µM) in test [3].
As for `CCC(C)c1cc(/C=C/C(=O)c2ccccc2)cc2c1OCC1COC2O1` (racemic), in test [1], the LC100 amounted to 5 µg/mL and the IC50 stood at 0.9 µg/mL (≈ 2.47 µM). For the same compound, in test [5], the Activity is listed as 27%. In test [3], this compound came in with an LC100 of 2.5 µg/mL and an IC50 of 0.9 µg/mL (≈ 2.47 µM).
For the compound `CCC(C)c1cc(/C=C/C(=O)c2ccc(C)cc2)cc2c1OCC1COC2O1` (racemic), the figures for the LC100 in test [1] and in [3] were >10 µg/mL and 10 µg/mL, respectively. This compound also gave an IC50 in test [3] of 0.5 µg/mL (≈ 1.32 µM).
On to `O=C(/C=C/c1cc2c(c3ccccc13)OCC1COC2O1)c1ccc(Cl)cc1` (racemic), for which the LC100 in test [1] and in test [3] was >10 µg/mL each time. Further, the “growth inhibition (GI)” value in test [2] is 41%.
For `O=C(/C=C/c1cc2c(c3ccccc13)OCC1COC2O1)c1ccccc1` (racemic), the LC100 in test [1] and in test [3] was >10 µg/mL in each case. In addition, the “growth inhibition (GI)” value in [2] amounted to 34%.
In test [1], `Cc1ccc(C(=O)/C=C/c2cc(C)c3c(c2)C2OCC(CO3)O2)cc1` (racemic) showed an LC100 of 5 µg/mL and an IC50 of 1.8 µg/mL (≈ 5.35 µM). Besides, the Activity in test [5] turned out to be 45%. In addition, the “growth inhibition (GI)” value in test [2] amounted to 22%. Also, in test [3], the LC100 was 1.25 µg/mL and the IC50 stood at 0.4 µg/mL (≈ 1.19 µM).
As to `COc1ccc(C(=O)/C=C/c2cc(C)c3c(c2)C2OCC(CO3)O2)cc1` (racemic), the Activity in [4] stood at 24.6%; in test [5] it was 24%; in [6], 32.89%. The LC100 in test [1] is >10 µg/mL; in test [3], 10 µg/mL. Also, the concentration for half-maximal inhibition (IC50) was found to be 3.9 µg/mL (≈ 11.1 µM) in test [1] and 3.5 µg/mL (≈ 9.93 µM) in test [3]. The “growth inhibition (GI)” value in test [2] came out at 22%.
On to `Cc1cc(/C=C/C(=O)c2ccc(Cl)cc2)cc2c1OCC1COC2O1` (racemic), for which, in [1], the LC100 turned out to be 2.5 µg/mL and the IC50 came to 1.1 µg/mL (≈ 3.08 µM). The Activity in test [5] was 29%. Also, in test [2], the “growth inhibition (GI)” value turned out to be 39%. In test [3], this compound displayed an LC100 of 1.25 µg/mL and an IC50 of 0.6 µg/mL (≈ 1.68 µM).
`Cc1cc(/C=C/C(=O)c2ccccc2)cc2c1OCC1COC2O1` (racemic): in test [1], the LC100 came out at 2.5 µg/mL and half-maximal inhibition (IC50) was put at 0.9 µg/mL (≈ 2.79 µM). In test [5], the Activity is listed as 29%. Besides, the “growth inhibition (GI)” value in test [2] is 15%. In test [3], this compound showed an LC100 of 1.25 µg/mL and an IC50 of 1 µg/mL (≈ 3.1 µM).
For `COc1ccc(C(=O)/C=C/c2cc3c(c4ccccc24)OCC2COC3O2)cc1` (racemic), the LC100 in test [1] and in test [3] was >10 µg/mL each time. For the same compound, the “growth inhibition (GI)” value in [2] was 35%.
For `CCC(C)c1cc(/C=C/C(=O)c2ccc(OC)cc2)cc2c1OCC1COC2O1` (racemic), the LC100 in test [1] and in test [3] was >10 µg/mL in each case.
Turning to `CCN(CC)C(=O)N1CCN(C)CC1` [DIETHYLCARBAMAZINE], in [1], the LC100 was 500 µg/mL and half-maximal inhibition (IC50) was put at 354 µg/mL (≈ 1780 µM). In addition, in test [2], the “growth inhibition (GI)” value worked out at 64%. In [3], this compound had an LC100 of 800 µg/mL and an IC50 of 289 µg/mL (≈ 1450 µM).
Regarding `CCN(CC)C(=O)N1CCN(C)CC1.O=C(O)CC(O)(CC(=O)O)C(=O)O` [DIETHYLCARBAMAZINE CITRATE], the Activity in [7] came out at 20.59%; in [8] it was 20.18%; in test [9], 11%.
